For test [1], the system named is normal colon cells (CoN, ATCC CRL-1790). Briefly: XTT cell viability assay, normal colon cells. The format is cell-based, human. Particulars: read-out: GI50 normal colon. For orientation: Tetrazolium assays rely on reduction of a dye to a coloured formazan, in cell work by metabolically active cells.
The test system of test [2] is HCT-116 colorectal cancer cells. Briefly: XTT cell viability assay, HCT-116. The format is cell-based, human. The settings on record: for GI50: read-out: GI50 HCT-116.
Test [3] addresses pre-miR-21. Briefly: Fluorescence displacement assay. It counts as binding. Particulars: data not shown.
The subject of test [4] is pre-miR-21. Briefly: Differential scanning fluorimetry. It counts as binding. Particulars: titration up to 20-25 μM. A general note: In DSF a fluorescence change marks the thermal transition of the protein.
Test [5] deals with miRs -1246, -203a-3p, -200b-3p, -361. Briefly: RT-qPCR of other miRs in HCT-116 cells. The format is cell-based, human. The settings on record: 50 nM, 0-24 h. The essentials:
(§1)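 HCT-116 cells at 50–60% confluence were given 50 nM test compound, and RNA was extracted at time points from 0 to 24 h. miRNAs were quantified by RT-qPCR with LNA primers: 95°C 10 min, then 45 cycles of 95°C 10 s, 60°C 1 min and 95°C 10 s. U6 snRNA served as reference and UniSp6 as spike-in control; run in triplicate.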

The test system of another test is pre-miR-638. Briefly: DSF specificity screen, pre-miR-638. Particulars: 5 μM compound, up to 5-fold molar excess. The format is binding. An outline of the steps:
(§2)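 Thermal melt by DSF with SYBR Green: each RNA was exposed to 5 μM test compound and its Tm was determined. Melts were run continuously up to 99°C at 0.09°C/s, with 5 acquisitions per °C and 0.75 s integration. Tm was taken as the half-denatured temperature from a 4PL sigmoidal fit of fluorescence against temperature.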

In test [6] the target is Dicer-mediated processing of pre-miR-21 (Homo sapiens, UniProt Q9UPY3). Briefly: Dicer processing assay. Particulars: for shift in Tm in the presence of Dicer: vs DMSO only control. It counts as biochemical.
A further test relates to Pdcd4 and PTEN. Briefly: Western blot of Pdcd4 and PTEN protein in HCT-116 cells. Particulars: 50 nM, within 24 hours post-treatment. The format is cell-based, human. An outline of the steps: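 HCT-116 cells treated with 50 nM test compound were harvested at 0–36 h. Lysates were TCA/acetone precipitated, redissolved in 8 M urea, and 20 μg protein per lane was separated on 4–12% Bis-Tris gels, then dry-transferred to PVDF. Blots were probed with mouse anti-PDCD4 or anti-PTEN plus rabbit anti-GAPDH (internal control) and detected with IR-dye secondaries.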
On the technique in general: In western blotting, separated proteins are transferred to a membrane and probed.

Another test concerns PDCD4. Briefly: RT-qPCR of PDCD4 transcript in HCT-116 cells. The format is cell-based, human.
The next test relates to PTEN. Briefly: RT-qPCR of PTEN transcript in HCT-116 cells. The format is cell-based, human.
In the next test the test system is tRNA (Lys,3). Briefly: DSF specificity screen, tRNA. It counts as binding. The settings on record: 5 μM compound, up to 5-fold molar excess. An outline of the steps:
as §2

Test [7] deals with pre-miR-21. Briefly: Differential scanning calorimetry. The format is binding. The settings on record: 30 μM pre-miR-21, 300 μM bPGN. An outline of the steps: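 Pre-miR-21 (30 μM), with or without 300 μM test compound, in 0.25 mM Tris-HCl pH 7.5, 0.25 mM NaCl and 1.5% DMSO, degassed. The cell was pressurised to 30 psi and run through 8 alternating up/down scans at 60°C/hr with a 16 s filter. The first up scan was subtracted, the baseline corrected, and the data fitted to a non-2-state unfolding model to give Tm and enthalpy for each transition.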

Another test concerns miR-21. Briefly: RT-qPCR of miR-21 expression in HCT-116 cells. It counts as cell-based, human. Particulars: 50 nM, within 2 hours post-treatment. The essentials:
as §1

The subject of the next test is HIV TAR. Briefly: DSF specificity screen, HIV TAR. It counts as binding. Particulars: 5 μM compound, up to 5-fold molar excess. The essentials: as §2
Test [8] has as its system pre-miR-21. Briefly: RT-qPCR of pre-miR-21 expression in HCT-116 cells. It counts as cell-based, human. Particulars: 50 nM, up to 24 hours post-treatment.
Where [9] appears, read: XTT, ATCC CRL-1790, 24 hours post-treatment.

The values that follow come from PMC6697619 (Cell chemical biology, 2019).

Values joined by “and” are separate entries in the source; they are usually repeats but may differ in a detail not shown here. Identical values can stand only once. “Also recorded” adds a separate entry of the source. Like-named read-outs stand apart in the source and are kept apart here.

Dicer-mediated processing of pre-miR-21, sequence (Q9UPY3 whole entry): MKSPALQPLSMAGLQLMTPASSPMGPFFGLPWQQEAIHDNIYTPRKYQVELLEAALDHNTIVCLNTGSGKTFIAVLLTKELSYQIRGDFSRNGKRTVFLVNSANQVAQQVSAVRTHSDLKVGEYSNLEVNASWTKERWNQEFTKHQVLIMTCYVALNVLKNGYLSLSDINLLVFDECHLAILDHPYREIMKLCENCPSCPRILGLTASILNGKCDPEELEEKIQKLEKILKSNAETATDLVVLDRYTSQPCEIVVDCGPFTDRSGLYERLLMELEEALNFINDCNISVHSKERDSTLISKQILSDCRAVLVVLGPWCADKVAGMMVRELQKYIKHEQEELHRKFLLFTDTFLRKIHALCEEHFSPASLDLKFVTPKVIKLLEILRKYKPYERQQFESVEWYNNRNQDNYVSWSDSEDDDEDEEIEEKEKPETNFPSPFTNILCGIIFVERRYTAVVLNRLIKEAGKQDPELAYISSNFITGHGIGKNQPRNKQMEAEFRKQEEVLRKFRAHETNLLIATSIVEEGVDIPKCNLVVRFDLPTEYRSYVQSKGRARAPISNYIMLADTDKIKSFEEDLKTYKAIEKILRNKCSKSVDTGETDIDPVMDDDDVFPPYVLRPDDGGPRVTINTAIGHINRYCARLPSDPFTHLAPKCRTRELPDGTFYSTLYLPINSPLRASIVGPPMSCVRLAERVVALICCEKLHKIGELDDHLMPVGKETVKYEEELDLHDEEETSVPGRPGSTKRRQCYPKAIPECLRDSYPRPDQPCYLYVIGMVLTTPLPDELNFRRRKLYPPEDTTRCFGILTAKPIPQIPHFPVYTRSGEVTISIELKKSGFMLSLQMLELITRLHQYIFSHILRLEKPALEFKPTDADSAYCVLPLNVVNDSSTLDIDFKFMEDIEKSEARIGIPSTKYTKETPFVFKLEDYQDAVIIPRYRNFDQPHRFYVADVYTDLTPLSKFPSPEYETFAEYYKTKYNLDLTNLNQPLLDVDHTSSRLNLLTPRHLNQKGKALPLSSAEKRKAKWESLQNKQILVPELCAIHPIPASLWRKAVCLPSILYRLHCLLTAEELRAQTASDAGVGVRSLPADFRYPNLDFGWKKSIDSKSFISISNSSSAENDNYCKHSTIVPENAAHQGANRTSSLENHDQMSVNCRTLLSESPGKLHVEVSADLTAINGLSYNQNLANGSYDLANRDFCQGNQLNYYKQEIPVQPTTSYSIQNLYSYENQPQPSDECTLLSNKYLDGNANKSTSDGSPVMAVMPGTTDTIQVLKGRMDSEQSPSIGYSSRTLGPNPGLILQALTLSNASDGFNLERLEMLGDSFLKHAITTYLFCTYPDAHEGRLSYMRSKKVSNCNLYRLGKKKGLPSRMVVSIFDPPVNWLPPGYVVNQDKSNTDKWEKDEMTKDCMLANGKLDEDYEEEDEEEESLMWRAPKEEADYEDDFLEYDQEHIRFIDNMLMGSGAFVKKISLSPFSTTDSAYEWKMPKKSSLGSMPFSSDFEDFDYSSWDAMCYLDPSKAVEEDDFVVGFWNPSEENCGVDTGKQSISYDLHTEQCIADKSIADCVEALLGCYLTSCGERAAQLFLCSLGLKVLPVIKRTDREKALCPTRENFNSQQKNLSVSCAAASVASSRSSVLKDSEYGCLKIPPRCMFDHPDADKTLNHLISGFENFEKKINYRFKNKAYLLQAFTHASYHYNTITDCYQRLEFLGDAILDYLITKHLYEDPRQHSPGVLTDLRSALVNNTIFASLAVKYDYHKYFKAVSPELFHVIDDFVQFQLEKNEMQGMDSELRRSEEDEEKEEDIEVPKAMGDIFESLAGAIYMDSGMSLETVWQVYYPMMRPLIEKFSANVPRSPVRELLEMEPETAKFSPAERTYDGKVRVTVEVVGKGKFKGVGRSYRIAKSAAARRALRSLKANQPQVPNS

For orientation: GI50 means the concentration giving 50% growth inhibition. `O=c1[nH]cc(F)c(=O)[nH]1` [Compound 10, 5-fluorouracil, reference compound]: the GI50 in test [1] (Homo sapiens, 24 h) was 2000 ± 200 nM; in test [2] (Homo sapiens, HCT-116, 24 h), 720 ± 20 nM.
For `CCCCCC1=C/C(=C/c2[nH]c(-c3ccc[nH]3)cc2OC)N=C1C` [Compound 3, prodigiosin, reference compound], the GI50 was ≥ 10000 nM in [1] (Homo sapiens, 24 h) and 240 ± 40 nM in test [2] (Homo sapiens, HCT-116, 24 h).
In the case of `C[C@@H](N)C(=O)N[C@H]1CO[C@H](O)[C@H](N)[C@H]1O` [Compound 8, prumycin], the GI50 in test [1] (setting [9]) is 5100 ± 100 nM; in test [2] (XTT, 24 hours post-treatment), ≥ 10000 nM.
Turning to “1,5-bis[3-(2-hydroxyethylamino)propylamino]anthracene-9,10-dione hydrochloride [Compound 6]”, the GI50 in test [1] (setting [9]) came out at 1100 ± 800 nM. Besides, in test [2] (XTT, 24 hours post-treatment), the “GI50 HCT-116 in words” value is on record as “high nanomolar” and the GI50 came to 3200 ± 600 nM.
Consider `CC1(C)CCC(c2ccc(Cl)cc2)=C(CN2CCN(c3ccc(C(=O)NS(=O)(=O)c4ccc(N[C@H](CCN5CCOCC5)CSc5ccccc5)c(S(=O)(=O)C(F)(F)F)c4)cc3)CC2)C1` [Navitoclax], for which, on pre-miR-21 [3], the “apparent binding affinity (Kd app)” value is given as “did not show apparent binding affinity”. Also, the “interaction with pre-miR-21 in DSF” value in the test with pre-miR-21 [4] is “no significant interaction”.
On to `COc1cc2c3c(cc4ccccc4c3c1OC)N(C)CC2` [Compound 9, dehydronuciferin], for which the GI50 was > 10000 nM in test [1] (setting [9]) and ≥ 10000 nM in [2] (XTT, 24 hours post-treatment).
Take `COC1=CC(c2cc3ccccc3[nH]2)=N/C1=C\c1[nH]c(C)cc1C` [Compound 2, obatoclax, reference compound]: the GI50 in test [1] (Homo sapiens, 24 h) is ≥ 10000 nM; in test [2] (Homo sapiens, HCT-116, 24 h) it was 100 ± 10 nM.
Regarding `CCCC[C@H]1CCCCCCc2[nH]c(/C=C3\N=CC(c4ccc[nH]4)=C3OC)cc21` [Compound 1, butylcycloheptyl prodiginine], the “reduction of expression level of the other tested miRs” value in [5] is on record as ≤ 30%. Also, the “Tm change of pre-miR-638” value in the test on pre-miR-638 is “did not significantly change the Tm; also recorded: no Tm shift was observed”. Further, the “shift in Tm in the presence of Dicer” value is −2.8 °C in test [6] (50 μM compound, DSF) and −0.6 °C in [6] (100 μM compound, DSF). Besides, in [6] (50 and 100 μM, 10U Dicer per 10 μM pre-miR-21), the “inhibition of Dicer processing of pre-miR-21, gel shift” value is “dose dependent inhibition of Dicer processing”. In test [6] (in the presence of 10 μM compound, DSF), the “Tm of pre-miR-21 under Dicer reaction conditions” value stood at 62.2 °C. Further, in the test on Pdcd4 and PTEN, the “Pdcd4 and PTEN protein levels” value was “time dependent increase”. Besides, the results for the PDCD4 transcript upregulation in the test on PDCD4 (by 8 hours post-treatment) and in the test on PDCD4 (by 36 hours post-treatment) were 2 fold and 2 – 4 fold, respectively. Moreover, the PTEN transcript upregulation is 2 fold in the test with PTEN (by 8 hours post-treatment) and 2 – 4 fold in the test on PTEN (by 36 hours post-treatment). For the same molecule, the GI50 in [1] (setting [9]) was ≥ 10000 nM; in test [2] (XTT, 24 hours post-treatment), 35 ± 3 nM. Further, the “Tm change of tRNA (Lys,3)” value with tRNA (Lys,3) is “did not significantly change the Tm”. In the test with pre-miR-21 [7], the “DSC thermal transition Tm1 of pre-miR-21 in the presence of compound” value worked out at 42.3 °C. The “DSC thermal transition Tm2 of pre-miR-21 in the presence of compound” value in the test on pre-miR-21 [7] is 68.0 °C. Moreover, the “reduction of miR-21 levels” value with miR-21 is ~ 80%. Moreover, the “reduction of cell number” value in test [2] (0.05 μM, 24-hours post-treatment) was determined as 55%. Further, the cell death result in [2] (concentration > 0.5 μM, 24 h) is recorded as “complete cell death”. In [2] (read-out: cellular growth inhibitory activity, HCT-116, as restated in text), the IC50 is 35 nM and ~35 nM. The “Tm change of HIV TAR” value in the test with HIV TAR was “did not significantly change the Tm”. For the same molecule, in the test with pre-miR-21 [8], the pre-miR-21 expression level result is listed as “did not significantly change”.
With `CC[C@@]1(O)C[C@H](O[C@H]2C[C@H](N(C)C)[C@H](O)[C@H](C)O2)c2c(cc3c(c2O)C(=O)c2c(O)cccc2C3=O)[C@H]1C(=O)OC` [Compound 4, aklavin], the GI50 in [1] (setting [9]) amounted to 1700 ± 400 nM; in [2] (XTT, 24 hours post-treatment) it was 570 ± 60 nM. In test [2] (XTT, 24 hours post-treatment), the “GI50 HCT-116 in words” value is “high nanomolar”.
With `COc1cc2c3c4c1Oc1cc5c(cc1O4)[C@@H](Cc1ccc(O)c(c1)Oc1ccc(cc1)C[C@@H]3N(C)CC2)N(C)CC5` [Compound 5, trigilletine], the GI50 in test [1] (Homo sapiens, 24 h) came out at 1000 ± 200 nM; in [2] (Homo sapiens, HCT-116, 24 h) it was 3500 ± 500 nM. Moreover, the “GI50 HCT-116 in words” value in test [2] (XTT, 24 hours post-treatment) is on record as “high nanomolar”.
As to `CN1CCCC2C(c3ccccc3)C(C3=NCCCC3)C(c3ccccc3)CC21` (stereo not drawn) [Compound 7, Lobinaline], the GI50 in test [1] (setting [9]) was > 10000 nM; in test [2] (XTT, 24 hours post-treatment) it was ≥ 10000 nM.
